# What was measured:
# NG108-15 [1] = assay: The compound was tested for efficacy against 5-Hydroxytryptamine 3 receptor by measuring [14C]guanidinium uptake on NG108-15 cells; A= agonist; assay type: functional, cell-based; conditions: filed as agonist
# Summary of the method: (§1)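 NG108-15 cells, grown 2 days, were washed in HEPES saline pH 7.4. They were exposed 10 min at 37 °C to buffer (135 mM NaCl, 10 mM guanidinium) with […] [14C]guanidinium, 1 mM 5-HT, […] and/or 8 drug concentrations. Cells were washed in ice-cold choline buffer, dissolved in NaOH and counted by scintillation. Assays run in triplicate.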
# [2] = molecular target: Serotonin 3 (5-HT3) receptor; assay: Effective concentration against 5-Hydroxytryptamine 3 receptor by measuring [14C]guanidinium uptake on NG108-15 cells.; assay type: functional, cell-based
# [3] = molecular target: T1, Serotonin 3 (5-HT3) receptor (Rattus norvegicus, UniProt P35563+Q9JJ16); assay: Binding affinity against 5-hydroxytryptamine 3 (5-HT3) receptor from rat cortical homogenate using [3H]zacopride as radioligand
# T1 sequence (P35563 whole entry): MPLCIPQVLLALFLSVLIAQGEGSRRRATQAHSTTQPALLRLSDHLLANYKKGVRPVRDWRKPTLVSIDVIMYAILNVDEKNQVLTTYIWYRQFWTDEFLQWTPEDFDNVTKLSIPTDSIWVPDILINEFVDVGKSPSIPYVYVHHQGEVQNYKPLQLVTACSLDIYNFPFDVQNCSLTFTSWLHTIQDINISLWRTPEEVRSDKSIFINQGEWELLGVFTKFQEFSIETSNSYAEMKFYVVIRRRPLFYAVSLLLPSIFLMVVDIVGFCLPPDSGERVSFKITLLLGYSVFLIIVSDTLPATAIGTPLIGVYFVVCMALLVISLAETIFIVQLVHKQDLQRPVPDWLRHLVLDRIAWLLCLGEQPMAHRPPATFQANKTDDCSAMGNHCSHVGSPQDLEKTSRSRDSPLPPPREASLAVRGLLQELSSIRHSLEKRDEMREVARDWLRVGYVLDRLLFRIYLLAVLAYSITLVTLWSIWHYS
# T1 sequence (Q9JJ16 whole entry): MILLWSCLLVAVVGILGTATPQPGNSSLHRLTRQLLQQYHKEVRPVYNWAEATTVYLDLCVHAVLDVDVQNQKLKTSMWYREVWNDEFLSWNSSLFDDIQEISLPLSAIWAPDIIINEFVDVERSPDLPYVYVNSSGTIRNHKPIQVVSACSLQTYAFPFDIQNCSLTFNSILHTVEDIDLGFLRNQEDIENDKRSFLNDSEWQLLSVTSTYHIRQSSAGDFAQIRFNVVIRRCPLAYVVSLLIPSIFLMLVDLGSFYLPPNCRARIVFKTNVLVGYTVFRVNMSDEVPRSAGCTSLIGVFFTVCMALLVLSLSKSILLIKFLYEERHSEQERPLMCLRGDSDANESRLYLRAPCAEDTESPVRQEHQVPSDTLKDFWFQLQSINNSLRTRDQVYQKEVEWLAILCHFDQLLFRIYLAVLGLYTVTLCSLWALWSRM
# Summary of the method: (§2)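 Male rat cortices, stored at -80 °C, were homogenized in ice-cold 25 mM Tris HCl pH 7.4 and spun at 50000g. Membranes were preincubated 10 min at 37 °C, washed, and resuspended with 10 µM pargyline (10 mg tissue/sample). They were incubated with 0.4 nM (final) [3H]zacopride for 30 min at 25 °C, filtered through PEI-treated GF/B and counted. IC50 came from dose-inhibition curves, mean ± SEM of three determinations.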
# NG108-15 [4] = assay: The compound was tested for efficacy against 5-Hydroxytryptamine 3 receptor by measuring [14C]guanidinium uptake on NG108-15 cells; PA=Partial agonist; assay type: functional, cell-based; conditions: filed as partial agonist; summary of the method: as §1
# [5] = molecular target: T1, Serotonin 3 (5-HT3) receptor; assay: The compound was tested for binding affinity against 5-hydroxytryptamine 3 receptor from NG108-15 cells (using [3H]zacopride as radioligand); assay type: cell-based
# Summary of the method: (§3)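 NG108-15 cells were grown in DMEM with 10% inactivated FCS plus HAT at 37 °C, 10% CO2, harvested by shaking and pelleted. About 420 000 cells/sample in 50 mM Tris HCl pH 7.5 with 25 mM NaCl were incubated with 0.4 nM (final) [3H]zacopride for 60 min at 25 °C, then filtered and counted. IC50 is mean ± SEM of three determinations.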
# [6] = molecular target: T2, 5-hydroxytryptamine receptor 1B (Rattus norvegicus, UniProt P28564); assay: The compound was tested for the binding affinity against 5-hydroxytryptamine 1B receptor using [3H]5-HT as radioligand
# T2 sequence (P28564 whole entry): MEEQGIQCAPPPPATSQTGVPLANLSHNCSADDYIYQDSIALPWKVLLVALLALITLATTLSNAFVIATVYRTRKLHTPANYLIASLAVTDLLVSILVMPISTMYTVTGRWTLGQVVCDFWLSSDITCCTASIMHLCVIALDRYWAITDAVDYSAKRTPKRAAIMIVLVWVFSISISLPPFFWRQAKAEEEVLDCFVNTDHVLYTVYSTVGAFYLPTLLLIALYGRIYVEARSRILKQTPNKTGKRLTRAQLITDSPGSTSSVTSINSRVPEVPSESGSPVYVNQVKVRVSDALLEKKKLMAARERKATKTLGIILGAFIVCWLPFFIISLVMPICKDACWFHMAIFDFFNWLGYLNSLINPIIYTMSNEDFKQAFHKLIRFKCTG
# [7] = molecular target: T3, 5-hydroxytryptamine receptor 4 (Cavia porcellus, UniProt O70528); assay: The compound was tested for the binding affinity against 5-hydroxytryptamine 4 receptor using [3H]GR-113808 as radioligand
# T3 sequence (O70528 whole entry): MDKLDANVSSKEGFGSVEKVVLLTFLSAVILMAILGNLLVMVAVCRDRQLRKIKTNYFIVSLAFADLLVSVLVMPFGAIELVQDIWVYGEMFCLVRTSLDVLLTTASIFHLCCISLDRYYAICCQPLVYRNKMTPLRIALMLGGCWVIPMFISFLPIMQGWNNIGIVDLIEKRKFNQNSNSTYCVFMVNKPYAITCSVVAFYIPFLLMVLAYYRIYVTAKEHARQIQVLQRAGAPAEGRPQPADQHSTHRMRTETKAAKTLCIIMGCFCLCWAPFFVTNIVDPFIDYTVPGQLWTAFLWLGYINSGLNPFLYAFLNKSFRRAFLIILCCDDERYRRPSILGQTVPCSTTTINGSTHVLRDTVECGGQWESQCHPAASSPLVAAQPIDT
# Summary of the method: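 Male guinea pig striatal membranes, washed and preincubated at 37 °C, were incubated with 0.1 nM (final) [3H]GR113808 for 30 min at 37 °C.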
# [8] = molecular target: T4, 5-hydroxytryptamine receptor 2A (Rattus norvegicus, UniProt P14842); assay: The compound was tested for the binding affinity against 5-hydroxytryptamine 2A receptor using [3H]ketanserin as radioligand
# T4 sequence (P14842 whole entry): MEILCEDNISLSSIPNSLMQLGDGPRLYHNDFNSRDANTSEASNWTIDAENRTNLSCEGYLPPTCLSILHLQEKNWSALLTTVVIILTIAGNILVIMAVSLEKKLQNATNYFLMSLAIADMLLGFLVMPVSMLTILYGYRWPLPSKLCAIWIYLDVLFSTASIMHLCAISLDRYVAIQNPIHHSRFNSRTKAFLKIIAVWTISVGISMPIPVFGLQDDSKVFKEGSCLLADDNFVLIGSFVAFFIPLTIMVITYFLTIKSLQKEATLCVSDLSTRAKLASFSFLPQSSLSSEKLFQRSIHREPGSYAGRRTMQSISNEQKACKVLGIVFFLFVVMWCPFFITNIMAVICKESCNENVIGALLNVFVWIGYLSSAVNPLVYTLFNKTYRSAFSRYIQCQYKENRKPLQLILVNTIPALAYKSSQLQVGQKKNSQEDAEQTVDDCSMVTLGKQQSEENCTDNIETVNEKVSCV
# [9] = molecular target: T1, Serotonin 3 (5-HT3) receptor; assay: The compound was tested for the binding affinity against 5-hydroxytryptamine 3 receptor using [3H]zacopride as radioligand; assay type: protein-complex assay
# [10] = molecular target: T5, 5-hydroxytryptamine receptor 2C (Rattus norvegicus, UniProt P08909); assay: The compound was tested for the binding affinity against 5-hydroxytryptamine 2C receptor using [3H]mesulergine as radioligand
# T5 sequence (P08909 whole entry): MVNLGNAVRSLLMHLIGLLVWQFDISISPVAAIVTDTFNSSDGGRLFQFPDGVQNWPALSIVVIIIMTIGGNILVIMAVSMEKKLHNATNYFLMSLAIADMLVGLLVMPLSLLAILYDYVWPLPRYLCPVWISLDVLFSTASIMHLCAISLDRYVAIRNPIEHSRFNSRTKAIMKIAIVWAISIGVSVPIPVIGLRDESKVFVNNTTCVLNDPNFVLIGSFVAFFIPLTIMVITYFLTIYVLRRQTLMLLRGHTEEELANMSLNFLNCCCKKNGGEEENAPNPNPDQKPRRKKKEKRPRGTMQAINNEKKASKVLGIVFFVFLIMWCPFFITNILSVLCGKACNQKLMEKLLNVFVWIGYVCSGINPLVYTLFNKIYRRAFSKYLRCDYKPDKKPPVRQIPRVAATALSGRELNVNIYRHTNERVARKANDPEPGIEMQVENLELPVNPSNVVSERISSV
# [11] = The compound was tested for brain to plasma partition in rat; assay type: ADME, organism-based; conditions: brain and plasma, read-out: AUC ratio
# Summary of the method: (§4)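 Male CD-COBS rats (175-200 g) received hydrochloride salts in saline i.v. at 5 mg/kg and were killed 60, 120 and 180 min after dosing. Plasma and brain levels were measured by HPLC-UV (254 nm) after liquid-liquid or solid-phase extraction with an internal standard. The ratio is brain-to-plasma AUC_t, 2-3 rats per point.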
# [12] = molecular target: T6, 5-hydroxytryptamine receptor 1A (Rattus norvegicus, UniProt P19327); assay: The compound was tested for the binding affinity against 5-hydroxytryptamine 1A receptor using [3H]8-OH-DPAT as radioligand.
# T6 sequence (P19327 whole entry): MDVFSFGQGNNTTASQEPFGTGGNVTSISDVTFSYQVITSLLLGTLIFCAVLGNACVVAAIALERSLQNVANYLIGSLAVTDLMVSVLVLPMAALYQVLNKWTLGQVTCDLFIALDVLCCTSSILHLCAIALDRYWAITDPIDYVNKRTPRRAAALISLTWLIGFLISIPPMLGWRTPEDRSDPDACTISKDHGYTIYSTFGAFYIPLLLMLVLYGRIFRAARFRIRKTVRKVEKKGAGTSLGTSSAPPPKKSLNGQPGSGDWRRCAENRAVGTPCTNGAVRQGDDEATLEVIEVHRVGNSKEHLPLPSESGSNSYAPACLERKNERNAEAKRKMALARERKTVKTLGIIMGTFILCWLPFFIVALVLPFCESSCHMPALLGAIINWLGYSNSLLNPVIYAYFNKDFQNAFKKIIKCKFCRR
# [13] = molecular target: T5, 5-hydroxytryptamine receptor 2C; assay: The compound was tested for the binding affinity against 5-hydroxytryptamine 2C receptor using [3H]Mesulergine as radioligand.
# NG108-15 [14] = assay: The compound was tested for efficacy against 5-Hydroxytryptamine 3 receptor by measuring [14C]guanidinium uptake on NG108-15 cells.; PA=Partial agonist; assay type: functional, cell-based; conditions: filed as partial agonist; summary of the method: as §1
# [15] = molecular target: T2, 5-hydroxytryptamine receptor 1B; assay: The compound was tested for the binding affinity against 5-hydroxytryptamine 1B receptor using [3H]5-HT as radioligand.
# [16] = molecular target: T4, 5-hydroxytryptamine receptor 2A; assay: The compound was tested for the binding affinity against 5-hydroxytryptamine 2A receptor using [3H]ketanserin as radioligand.
# [17] = molecular target: T1, Serotonin 3 (5-HT3) receptor; assay: The compound was tested for the binding affinity against 5-hydroxytryptamine 3 receptor using [3H]zacopride as radioligand.; assay type: protein-complex assay
# [18] = molecular target: T3, 5-hydroxytryptamine receptor 4; assay: The compound was tested for the binding affinity against 5-hydroxytryptamine 4 receptor using [3H]GR-113808 as radioligand.
# [19] = molecular target: T1, Serotonin 3 (5-HT3) receptor; assay: The compound was tested for binding affinity against 5-hydroxytryptamine 3 receptor from rat cortical homogenate using [3H]zacopride as radioligand; not active; summary of the method: as §2
# [20] = molecular target: T1, Serotonin 3 (5-HT3) receptor; assay: The compound was tested for binding affinity against 5-hydroxytryptamine 3 receptor from NG108-15 cells using [3H]zacopride as radioligand; assay type: cell-based; summary of the method: as §3
# [21] = The compound was tested for brain to plasma partition in rat.; assay type: ADME, organism-based; conditions: brain and plasma, read-out: AUC ratio; summary of the method: as §4
# NG108-15 [22] = assay: The compound was tested for efficacy against 5-Hydroxytryptamine 3 receptor by measuring [14C]guanidinium uptake on NG108-15 cells.; A = Agonist; assay type: functional, cell-based; conditions: filed as agonist; summary of the method: as §1
SMILES,EC50 [2],IC50 [3],Efficacy (NG108-15 [4]),Kp [11],Ki [12],Ki [13],Ki [15],Ki [16],Ki [17],Ki [18],further results
Cc1ccc2c(c1)nc(N1CCN(C)CC1)c1cccn12,14 nM,18 nM,–,–,–,–,–,–,–,–,Efficacy (NG108-15 [1]): Agonist
CN1CCN(c2nc3ncccc3n3cccc23)CC1,1.7 nM,–,Partial agonist,4.9,25.1 nM,–,–,–,–,–,IC50 [5]: 9.3 nM; Ki [6]: 25.1 nM; Ki [7]: > 10 µM; Ki [8]: > 10000 nM; Ki [9]: 2.51 nM; Ki [10]: 794 nM
Cc1cccc2nc(N3CCNCC3)c3cccn3c12,9.5 nM,1.13 nM,–,–,> 10000 nM,1000 nM,251 nM,1000 nM,1 nM,> 10 µM,Efficacy (NG108-15 [14]): Partial agonist
c1ccc(N2CCN(c3nc4ncccc4n4cccc34)CC2)cc1,–,–,–,–,–,–,–,–,–,–,IC50 [19]: Not Active
c1ccc(CN2CCN(c3nc4ncccc4n4cccc34)CC2)cc1,4.2 nM,2.2 nM,Partial agonist,2.1,> 10000 nM,–,–,–,–,–,Ki [6]: > 10000 nM; Ki [7]: > 10 µM; Ki [8]: 794 nM; Ki [9]: 2 nM; Ki [10]: > 10000 nM
CN1CCN(c2nc3cccnc3n3cccc23)CC1,–,1 nM,–,–,–,–,–,–,–,–,IC50 [20]: 5.4 nM
c1ccc2nc(N3CCNCC3)ccc2c1 [QUIPAZINE],–,3.8 nM,Partial agonist,–,–,316 nM,–,794 nM,6.31 nM,–,–
OCCN1CCN(c2nc3cccc(F)c3n3cccc23)CC1,54 nM,8.2 nM,Partial agonist,20.3,501 nM,2000 nM,1580 nM,501 nM,–,> 10 µM,Ki [9]: 7.94 nM
Cc1[nH]c2ccc(O)cc2c1CCN,–,–,–,–,–,–,–,–,200 nM,–,–
Cc1cccc2nc(N3CCN(C)CC3)c3cccn3c12,3.8 nM,0.79 nM,–,–,–,> 10000 nM,398 nM,501 nM,0.794 nM,> 10 µM,IC50 [20]: 0.26 nM; Kp [21]: 9.5; Efficacy (NG108-15 [22]): Agonist
c1csc(CN2CCN(c3nc4cccnc4n4cccc34)CC2)c1,–,3.6 nM,–,–,> 10000 nM,> 10000 nM,3980 nM,1580 nM,3.16 nM,> 10 µM,IC50 [20]: 6.4 nM
Fc1cccc2nc(N3CCN(Cc4ccc5ccccc5c4)CC3)c3cccn3c12,–,780 nM,–,2.8,–,–,–,–,–,–,–
N#CCN1CCN(c2nc3cccc(F)c3n3cccc23)CC1,–,3800 nM,–,0.1,–,–,–,–,–,–,–
